# GPR7 antag: antagonists of human GPR7 (neuropeptides B/W receptor 1); inhibition, % at 4.4 µM; GPR7-expressing cells, fluorescence antagonist assay; P48145; 290,000 tested, 1.1% active; in the data active means inhibition above about 16%, passing the limit was not always enough;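 further: cells stimulated with the agonist NPW; 0% = agonist with vehicle and 100% = vehicle without agonist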
# Target sequence (P48145 whole entry, looked up): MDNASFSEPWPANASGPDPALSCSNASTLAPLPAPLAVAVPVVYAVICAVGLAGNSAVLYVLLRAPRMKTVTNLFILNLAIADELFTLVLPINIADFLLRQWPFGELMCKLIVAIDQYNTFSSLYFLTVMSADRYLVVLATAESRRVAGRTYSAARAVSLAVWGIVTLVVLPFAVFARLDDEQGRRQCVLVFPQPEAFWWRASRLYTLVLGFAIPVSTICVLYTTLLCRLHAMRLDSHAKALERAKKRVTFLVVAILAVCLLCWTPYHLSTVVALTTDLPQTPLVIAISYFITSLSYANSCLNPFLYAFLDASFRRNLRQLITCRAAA
# TAAR1 antag: antagonists of human TAAR1 | CHO RD-HGA16 TAAR1, Fluo-8 calcium fluorescence, antagonist | inhibition, % at 3 µM | 360,000 tested, 1.5% active;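 active means inhibition above a per-plate cutoff, the mean inhibition of test compounds on that plate plus 3 SD, cut at about 49% in these data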;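 further: 0% = DMSO plus EC80 beta-PEA response and 100% = DMSO alone without agonist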
# Target sequence (Q96RJ0 whole entry, looked up): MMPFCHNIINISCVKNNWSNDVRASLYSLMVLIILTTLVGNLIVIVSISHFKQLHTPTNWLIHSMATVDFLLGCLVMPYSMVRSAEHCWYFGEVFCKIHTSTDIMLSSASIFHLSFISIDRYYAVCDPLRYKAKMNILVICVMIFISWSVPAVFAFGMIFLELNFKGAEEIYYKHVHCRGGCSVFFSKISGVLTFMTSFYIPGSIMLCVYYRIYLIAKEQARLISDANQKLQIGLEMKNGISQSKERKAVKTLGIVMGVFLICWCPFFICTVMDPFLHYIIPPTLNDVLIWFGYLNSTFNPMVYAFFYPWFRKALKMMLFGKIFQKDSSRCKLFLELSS
#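 Test system: RD-HGA16 CHO cells with stable hTAAR1 and Gα16 / Probe or stimulus: EC80 β-phenethylamine stimulus / Times: seeding 17-24 h prior, 75-min 37 °C, 30-min RT dye loading / Detection: Fluo-8 calcium-sensitive fluorescence / Read-out basis: % inhibition scaled between DMSO and EC80 PEA controls / Repeats: singlicate, one well per test compound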
# TAAR1 agonist: human TAAR1 agonism. Q96RJ0. CHO RD-HGA16 TAAR1, Fluo-8 calcium fluorescence; vehicle wells 0%, saturating PEA agonist 100%. activation, % at 3 µM. 360,000 tested, 0.99% active. AID 624467;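 active means activation above the mean activation of all test compounds in the run plus 3 SD, cut at about 38% in these data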
#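 test system = CHO RD-HGA16 cells carrying human TAAR1 plus Gα16 | schedule = 17-24 h seeding, 75 min 37 °C dye, 30 min RT | compound dosing = 3 µM single concentration | control set = DMSO and PEA EC100 | replicates = n 1 | signal = Fluo-8 fluorescence, 5 s baseline then 140 s kinetic read | measure = percent activation vs PEA EC100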
# OX1R antag-1: human HCRTR1 antagonism; CHO/OX1R cells, Fluo-8 calcium fluorescence, orexin A; O43613; inhibition, % at 5 µM; 330,000 tested, 0.43% active; AID 434989;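 active means inhibition above its plate's threshold, mean inhibition of all tested compounds on the plate plus 3 SD, cut at about 37% in these data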;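 further: 0% = orexin A challenge wells and 100% = SB-334867-A antagonist wells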
# CHO parental Ca: counter-screen: ATP calcium response change in parental CHO cells | parental CHO-K1, ATP-induced calcium, Fluo-8 fluorescence | inhibition, % at 5.6 µM | 330,000 tested, 0.63% active;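 active means inhibition above that plate's mean sample inhibition plus 3 SD, cut at about 26% in these data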;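 further: 0% = ATP-challenged DMSO wells and 100% = DMSO wells without ATP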
#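 Material: Parental CHO cells | Reagent: ATP | Compound dosing: Single nominal dose of 5.6 µM per compound | Detection: Intracellular calcium via Fluo-8 no-wash fluorescent dye | Read-out: % inhibition of ATP-induced calcium mobilization | Benchmarks: Low control ATP plus DMSO, high control DMSO only | Replicates: Singlicate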
# OX1R antag-2: blocks the human orexin 1 receptor. AID 485270. 330,000 tested, 1.8% active. inhibition, % at 6.6 µM. OX1R-expressing cells, FRET antagonist read-out; in the data active means inhibition mostly above about 38%, no sharp cut-off; inactive means mostly below about 40%;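 further: 0% = agonist challenge alone and 100% = reference antagonist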
# GPR7 antag cf: confirmation of human GPR7 antagonists | GPR7-expressing cells, calcium fluorescence antagonist mode | inhibition, % at 4.4 µM | shares compounds with GPR7 antag | 2,400 tested, 52% active; in the data active means inhibition above about 24%;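 further: stimulated with the GPR7 agonist NPW; 0% = agonist plus vehicle and 100% = vehicle alone without agonist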
# MCHR1 antagonist: antagonizes human MCHR1, a GPR7 antagonist counter-screen; shares compounds with GPR7 antag; MCHR1-expressing cells, fluorescence antagonist assay; inhibition, % at 4.4 µM; 2,400 tested, 62% active; AID 2148; in the data active means inhibition above about 22%;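 further: 0% = vehicle with agonist and 100% = vehicle without agonist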
# * = called active by the depositor; nt = no result given; ! = not active in a repeat. An excerpt weighted towards active compounds, which were near 4.6% of everything screened.
SMILES,GPR7 antag,TAAR1 antag,TAAR1 agonist,OX1R antag-1,CHO parental Ca,OX1R antag-2,others
O=C1/C(=C/c2ccccc2Cl)N2CCC1CC2,-2,-3,0,0,-15,17,
Cc1nc2ccccc2c(=O)n1-c1cc([N+](=O)[O-])cc([N+](=O)[O-])c1,-21,-14,0,-30,-16,74*,
NS(=O)(=O)c1ccc(-c2ccc(C=C3C(=O)NC(=O)NC3=O)o2)cc1,-4,2,6,-2,-1,27,
O=c1[nH]c(O)c(N=Nc2ccc(S(=O)(=O)N3CCOCC3)cc2)c(=O)[nH]1,-5,-7,2,5,-7,44,
Cc1occc1C(=O)N1CCC2(CC1)OCCO2,33*,2,5,-14,-9,11,GPR7 antag cf=2;MCHR1 antagonist=-3
CCCCCSc1cc(OC)c(CCN(C)C)cc1OC,18,11,24,-10,-18,-2,
CCC(=NCc1ccc2c(c1)OCO2)c1c(O)n(C2CCCCC2)c(=O)[nH]c1=O,4,16,13,-17,26*,13,
OC1CN2CCC(O)C2C(O)C1O (centres undefined),nt,-9,1,nt,nt,nt,
CN(C)c1ccc(-[n+]2c(-c3ccccc3)cc(-c3ccccc3)cc2-c2ccccc2)cc1,59*,34,13,nt,nt,nt,GPR7 antag cf=79*;MCHR1 antagonist=78*
O=c1[nH]c(=S)[nH]c(O)c1N=Nc1cc2c(cc1[N+](=O)[O-])OCO2,-9,-13,12,-6,1,48,
COc1cc(CNCCc2c[nH]c3ccccc23)cc(OC)c1OC,nt,7,1,nt,nt,nt,
O=C1NC(=O)N(Cc2ccc(F)cc2)C(=O)/C1=C\C=C\c1ccco1,-5,30,17,3,2,3,
CC(C)(C)n1nnnc1C(C1CC1)N1CCC2(CC1)C(=O)NCN2c1ccccc1 (centres undefined),nt,10,0,nt,nt,nt,
CCCCn1c(=O)c(C(=O)Nc2ccccc2F)c(O)c2ccccc21,96*,-31,1,-12,12,6,GPR7 antag cf=-29;MCHR1 antagonist=-3
CN1CCc2cc(O)cc3c2[C@H]1Cc1ccc(O)c(O)c1-3,nt,-7,2,7,11,25,
COc1cccc(N=Nc2c(O)[nH]c(=S)[nH]c2=O)c1,-9,-14,-2,-9,-1,69*,
COC(=O)[C@@H]1[C@@H](C(=O)OC)C2(c3ccccc3-c3ccccc32)N(c2ccc(Cl)cc2)N1C#N,16*,15,10,-23,-15,12,
CCCCCSc1cc(O)c(C(CNC)C(C)C)cc1OC (centres undefined),29*,4,18,-11,-6,14,GPR7 antag cf=42*;MCHR1 antagonist=37*
c1coc(CN2Cc3ccccc3-n3nncc3C2)c1,nt,-14,1,nt,nt,nt,
COC1=CC(=O)[C@]2(C=C1OC)OC[C@@H]1Oc3c(ccc4c3C=CC(C)(C)O4)C(=O)[C@@H]12,nt,22,10,60*,62*,33,
CCOC(=O)[C@]12Cc3cc(Cl)ccc3[C@H]1N(C(C)C)C(=O)c1ccccc12,nt,8,-2,nt,nt,nt,
O=C1C=C2c3ccccc3CC(C(=O)O)C2CC1 (centres undefined),nt,-18,1,nt,nt,nt,
CC(C)(C)C(=O)C(Oc1ccc(Cl)cc1)n1cncn1 (centres undefined),nt,-10,-1,nt,nt,nt,
OC1(c2ccc(F)cc2)CC2CCC(C1)N2Cc1nnnn1C1CCCCC1 (centres undefined),33*,-21,14,-26,-7,2,GPR7 antag cf=26*;MCHR1 antagonist=17
Cn1ncnc2c(=O)n(C)c(=O)nc1-2,nt,nt,nt,8,-17,103*,
SMILES,GPR7 antag,TAAR1 antag,TAAR1 agonist,OX1R antag-1,CHO parental Ca,OX1R antag-2,others
O=C(c1ccc2c(c1)N(Cc1ccc(F)cc1)CCS2)N1CCC2(CC1)OCCO2,5,-6,-4,-29,-24,21,
Clc1ccc(C(Cl)(Cl)Cl)c(Cl)c1,nt,-7,1,-8,-6,1,
Nc1c(Br)cc([N+](=O)[O-])cc1[N+](=O)[O-],nt,18,-1,-19,-7,36*,
Cc1c(N=Nc2c(O)n(C)c(=O)n(C)c2=O)c(=O)n(-c2ccccc2)n1C,-3,-6,0,-14,-4,64*,
C=CCN1C(=O)NC(=O)/C(=C/c2ccc(N(C)C)c(Br)c2)C1=O,-9,-5,0,-8,-23,5,
O=C(Nc1ccc(F)cc1)N1Cc2ccccc2-n2nncc2C1,nt,-12,0,nt,nt,nt,
COc1cc(CNCCc2c[nH]c3ccccc23)cc(OC)c1,38*,5,16,-10,-3,-4,GPR7 antag cf=22;MCHR1 antagonist=31*
CC12CCC3C(CCC4(O)CC(O)CCC34C=NO)C1(O)CCC2C1=COC(=O)C1 (centres undefined),nt,-27,4,nt,nt,nt,
O=c1[nH]c(=S)[nH]c(O)c1N=Nc1cc(S(=O)(=O)Nc2ccc(Cl)cc2)ccc1Cl,nt,-15,3,-13,-8,-1,
c1ccc(-c2cc(-c3ccccc3)[n+](-c3ccccc3)c(-c3ccccc3)c2)cc1,97*,72*,7,84*,84*,31,GPR7 antag cf=93*;MCHR1 antagonist=87*
CN1CCc2cc3c(c4c2C1Cc1ccccc1-4)OCO3 (centres undefined),-7,-23,0,-26,-20,74*,
CC(=O)OC1CC2(O)C3CCC4CC(O)CCC4(C)C3CCC2(C)C1C1=CC(=O)OC1 (centres undefined),nt,-2,0,nt,nt,nt,
Oc1ccc(CCNCc2cc3c(cc2Br)OCO3)cc1,nt,3,5,nt,nt,nt,
O=C(NCCN1CCC2(CC1)C(=O)NCN2c1ccccc1)c1cccnc1Cl,nt,-3,0,nt,nt,nt,
COC(=O)C1=C(c2ccccc2OCc2ccccc2)C[C@@H]2CC[C@H]1N2C(=O)NCc1ccc(C(F)(F)F)cc1,nt,33,2,-4,-34,10,
CCOc1ccc(Cl)cc1CNCCc1ccccc1F,33*,0,0,-32,-18,15,GPR7 antag cf=49*;MCHR1 antagonist=37*
O=C(C[N+]12CCC(CC1)C(OC(=O)c1ccccc1)C2)c1ccc([N+](=O)[O-])cc1 (centres undefined),14,-12,5,-7,6,70*,
Cn1nc(-c2ccc(OCC(=O)N3CCN(Cc4ccccc4)CC3)cc2)c2ccccc2c1=O,-2,32,14,9,36*!,23,
COc1ccc(C(c2nnnn2-c2c(C)cccc2C)N2CCC(n3c(=O)[nH]c4ccccc43)CC2)cc1 (centres undefined),nt,-31,3,nt,nt,nt,
COC(=O)C1=C(c2ccc(F)cc2OCc2ccccc2)C[C@@H]2CC[C@H]1N2C(=O)NCc1ccc(C(F)(F)F)cc1,nt,53*,23,15,-19,16,

# Screening results: PubChem BioAssay, The Scripps Research Institute Molecular Screening Center
